B2AR ag – agonists of human beta-2 adrenergic receptor inducing internalization. AID 504454. response, % (concentration not given with the values). Am2.2-beta2AR cells, FAP receptor internalization, flow cytometry. 340,000 tested, 0.43% active;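 active = response above a set limit, near 3 SD of response in nonfluorescent compounds, cut at about 42% in these data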
MC4R barr agon – activates human MC4R beta-arrestin recruitment. P32245. 360,000 tested, 0.98% active. AID 540308. U2OS MC4R beta-arrestin complementation, luminescence; percent of melanotan II response, DMSO zero. activation, % at 8.9 µM;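 active = activation above a per-plate cutoff, the mean activation of sample wells on that plate plus 3 SD, cut at about 8% in these data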
Target sequence (P32245 whole entry, looked up): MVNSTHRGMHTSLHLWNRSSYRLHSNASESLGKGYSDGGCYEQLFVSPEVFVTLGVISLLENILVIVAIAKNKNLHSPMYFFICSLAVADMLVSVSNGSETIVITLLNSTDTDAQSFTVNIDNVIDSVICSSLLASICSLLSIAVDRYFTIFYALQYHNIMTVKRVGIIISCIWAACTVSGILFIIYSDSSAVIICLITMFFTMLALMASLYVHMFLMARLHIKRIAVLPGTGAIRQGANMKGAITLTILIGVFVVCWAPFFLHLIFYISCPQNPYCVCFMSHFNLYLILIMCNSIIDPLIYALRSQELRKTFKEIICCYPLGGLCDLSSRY
MC4R antagonist – blocks human MC4R cAMP signaling; inhibition, % at 6.5 µM; P32245; 360,000 tested, 0.48% active; MC4R-expressing cells, MTII-stimulated cAMP, LANCE TR-FRET;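 active = inhibition above its plate's cutoff, the mean of tested wells on that plate plus 3 SD, cut at about 29% in these data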;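 also: 0% = Melanotan II alone and 100% = Melanotan II plus saturating MCL0020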
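material = U2OS cells stably expressing human melanocortin 4 receptor (MC4R) | also added = Melanotan II challenge | dosing = single nominal compound dose of 6.5 µM | detection = TR-FRET with Eu-cAMP and labeled anti-cAMP, 671 nm | replication = singlicate | timing = compound 30 min, challenge 1 h, detection 1 h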
TAAR1 antagonist – human TAAR1 antagonism | 360,000 tested, 1.5% active | AID 624466 | inhibition, % at 3 µM | CHO RD-HGA16 TAAR1, Fluo-8 calcium fluorescence, antagonist;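 active = inhibition above a per-plate cutoff, the mean inhibition of test compounds on that plate plus 3 SD, cut at about 49% in these data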;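 also: 0% = DMSO plus EC80 beta-PEA response and 100% = DMSO alone without agonist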
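Material: RD-HGA16 CHO cells with stable hTAAR1 and Gα16; Dosing: single nominal final test compound concentration of 3 µM; Schedule: seeding 17-24 h prior, 75-min 37 °C, 30-min RT dye loading; Detection: kinetic Fluo-8 calcium fluorescence measurement; Measure: % inhibition from peak post-agonist over basal fluorescence ratio; Benchmarks: vehicle and agonist controls.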
m5-HT2A agonist – mouse HTR2A agonism via beta-arrestin recruitment; activation, % at 7.6 µM; CHO-K1 mHTR2A beta-arrestin complementation, luminescence; percent of 30 µM serotonin response; AID 624169; 360,000 tested, 0.66% active;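 active = activation above a run cutoff, the mean activation of all tested compounds plus 3 SD, cut at about 14% in these data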;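 also: 0% = plate median of compound wells and 100% = 30 µM serotonin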
TAAR1 ag – human TAAR1 agonism; Q96RJ0; CHO RD-HGA16 TAAR1, Fluo-8 calcium fluorescence; vehicle wells 0%, saturating PEA agonist 100%; activation, % at 3 µM; 360,000 tested, 0.99% active;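 active = activation above the mean activation of all test compounds in the run plus 3 SD, cut at about 38% in these data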
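Signal – calcium-sensitive Fluo-8 signal, excitation 470-495, emission 515-575 nm · System – RD-HGA16 (CHO) cells co-expressing Gα16 and hTAAR1 · Incubation – 17-24 h seeding, 75 min 37 °C dye, 30 min RT · Compound dosing – 3 µM single concentration · Repeats – no replicates (n 1)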
cAMP nonselect – counter-screen for MC4R antagonists: nonselective cAMP signaling inhibitors. shares compounds with MC4R antagonist. parental U2OS, forskolin cAMP, LANCE TR-FRET. inhibition, % at 6.5 µM. 1,600 tested, 26% active. AID 602193;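 active = mean inhibition over triplicates above the low-control well mean plus 3 SD, set per campaign, cut at about 13% in these data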;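 also: signal is single emission at 671 nm which falls as cellular cAMP rises; 0% = forskolin-stimulated wells and 100% = buffer without forskolin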
MC4R antag conf – human MC4R cAMP antagonism confirmation; shares compounds with MC4R antagonist; MC4R-expressing cells, MTII-stimulated cAMP, TR-FRET; inhibition, % at 6.5 µM; 1,600 tested, 27% active; AID 602195; in the data active = inhibition above about 29%;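 also: 0% = agonist stimulated wells alone and 100% = agonist stimulated wells plus saturating reference antagonist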
An asterisk follows results filed as active. Rows were chosen to be rich in hits. Some 4.3% of all compounds tested hit in one or more screens of this group.

For Cc1c(C)n(Cc2ccccc2)c2ccc(C(=O)NCCCN3CCOCC3)cc12 the results were B2AR ag 11, MC4R barr agon -2, MC4R antagonist -2, TAAR1 antagonist -17, m5-HT2A agonist -11 and TAAR1 ag 7.
Screening Cc1ccc(S(=O)(=O)NCC(=O)NCC(=O)OCc2c(F)cccc2Cl)cc1 returned B2AR ag 4, MC4R barr agon -2, MC4R antagonist 33*, TAAR1 antagonist -9, m5-HT2A agonist 3, TAAR1 ag 4, cAMP nonselect 27* and MC4R antag conf 40*.
For COC(=O)/C=C1\SC(=Nc2ccc(Cl)c(Cl)c2)NC1=O the results were B2AR ag -4, MC4R barr agon -1, MC4R antagonist 2, TAAR1 antagonist 12, m5-HT2A agonist 0 and TAAR1 ag 3.
CC(C)NC(=O)C1CCN(C(=O)c2cc3sccc3n2Cc2ccc(F)cc2)CC1 was read as B2AR ag 2, MC4R barr agon 1, MC4R antagonist 32*, m5-HT2A agonist -5, cAMP nonselect 2 and MC4R antag conf 6.
For CCOC(=O)c1sc(NC(=O)CSc2nnnn2-c2ccc(C)cc2C)nc1C the results were B2AR ag -1, MC4R barr agon 3, MC4R antagonist 7, TAAR1 antagonist -4, m5-HT2A agonist 4 and TAAR1 ag 4.
COC(=O)C[C@@H]1C[C@H]2c3cc(NC(=O)Nc4ccccc4F)ccc3O[C@H]2[C@@H](CO)O1 was read as TAAR1 antagonist 8 and TAAR1 ag 0.
`Cc1cccc(Nc2ccccc2C(=O)OCC(=O)NCc2ccco2)c1C` gave B2AR ag 4, MC4R barr agon 2, MC4R antagonist -3, TAAR1 antagonist 0, m5-HT2A agonist -1 and TAAR1 ag -2.
For CCOC(=O)N1CCN(CCC(=O)c2ccc(OC)cc2)CC1 the results were B2AR ag 2, MC4R barr agon -4, MC4R antagonist 33*, TAAR1 antagonist 1, m5-HT2A agonist 2, TAAR1 ag 13, cAMP nonselect 10 and MC4R antag conf 22.
O=C(Nc1ccccc1)N1CCc2c([nH]c3ccccc23)C1C(F)(F)F (centres undefined) was read as B2AR ag 17, MC4R barr agon 1, MC4R antagonist 35*, TAAR1 antagonist 4, m5-HT2A agonist 1, TAAR1 ag 0, cAMP nonselect -3 and MC4R antag conf -3.
Screening CCOc1ccc(CCNC(=O)CCS(=O)(=O)c2ccc(Br)cc2)cc1OCC returned B2AR ag -3, MC4R barr agon 1, MC4R antagonist 29*, TAAR1 antagonist -26, m5-HT2A agonist 2, TAAR1 ag 5, cAMP nonselect 0 and MC4R antag conf 10.
`COc1ccccc1CNCc1cc(OC)c(OC)c(OC)c1` gave B2AR ag 7, MC4R barr agon -1, MC4R antagonist 30*, TAAR1 antagonist 17, m5-HT2A agonist -1, TAAR1 ag 8, cAMP nonselect 0 and MC4R antag conf -7.
Screening CCCN1C(=O)c2n[nH]c(C(C)C)c2C1c1cccc(C(F)(F)F)c1 (centres undefined) returned TAAR1 antagonist -3 and TAAR1 ag -2.
For CCOc1ccc(OCC)c(NC(=O)CN(c2ccc(C)cc2)S(=O)(=O)c2c(C)noc2C)c1 the results were B2AR ag 4, MC4R barr agon 0, MC4R antagonist 32*, TAAR1 antagonist 19, m5-HT2A agonist 6, TAAR1 ag 0, cAMP nonselect 1 and MC4R antag conf 9.

Bioassay records: PubChem BioAssay, several laboratories
